What was measured:
[1] = AUC (0.5 to 6 hrs) in C57BL/6 mouse brain assessed as 2-(3-chloro-4-((3-((7-propyl-3-(trifluoromethyl)-benzo[d]isoxazol-6-yl)oxy)propyl)thio)phenyl)acetic acid level at 9.14 umol/kg, ip by LC-MS/MS analysis; type: ADME, organism-based; design: time upper 6 hr, dose 9.14 umol/kg, time lower 0.5 hr, route intraperitoneal; settings: in vivo
Method in brief: (§1)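 Male wild-type C57BL/6 mice (8−10 weeks, n=3 per time point) received parent drug or equimolar prodrug at […] i.p. in DMSO. Brain and serum were collected at 0.5, 2 and 6 h. Parent acid was quantified by LC-MS/MS against vehicle-tissue standard curves with d₆-sobetirome internal standard. AUC0.5–6 h was computed from the time course; mean ± SEM.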

[2] = AUC (0.5 to 6 hrs) in C57BL/6 mouse serum assessed as 2-(3-chloro-4-((3-((7-propyl-3-(trifluoromethyl)-benzo[d]isoxazol-6-yl)oxy)propyl)thio)phenyl)acetic acid level at 9.14 umol/kg, ip by LC-MS/MS analysis; type: ADME, organism-based; design: dose 9.14 umol/kg, time 0.5-6 hr, route intraperitoneal; settings: in vivo; method in brief: as §1
[3] = Brain to serum concentration ratio, Kp of the compound in C57BL/6 mouse assessed as 2-(3-chloro-4-((3-((7-propyl-3-(trifluoromethyl)-benzo[d]isoxazol-6-yl)oxy)propyl)thio)phenyl)acetic acid level at 9.14 umol/kg, ip by LC-MS/MS analysis; type: ADME, organism-based
Method in brief: (§2)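 Brain-to-serum ratio Kp was calculated from brain and serum parent-drug AUC0.5–6 h (ng/g*h). These AUCs came from male C57BL/6 mice (n=3 per time point) given parent drug or equimolar prodrug at […] i.p. in DMSO, sampled at 0.5, 2 and 6 h. Parent acid was quantified by LC-MS/MS with d₆-sobetirome internal standard.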

[4] = Prodrug conversion in C57BL/6 mouse brain assessed as 2-(3-chloro-4-((3-((7-propyl-3-(trifluoromethyl)-benzo[d]isoxazol-6-yl)oxy)propyl)thio)phenyl)acetic acid level at 9.14 umol/kg, ip measured after 1 hr in presence of FAAH inhibitor PF-3845 by LC-MS/MS analysis; type: ADME, organism-based; settings: in vivo
Method in brief: (§3)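 Male C57BL/6 mice (n=3) received PF-3845 at 1 mg/kg i.p., then prodrug at […] i.p. 1 h later; comparators received prodrug alone. Vehicle was DMSO. Whole brain was taken 1 h after prodrug and homogenized in water with d₆-sobetirome internal standard. It was extracted with EtOAc/MeCN and parent acid was measured by LC-MS/MS; mean ± SEM, 2-tailed unpaired t test.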

[5] = biological target: T1, Fatty-acid amide hydrolase 1 (Homo sapiens, UniProt O00519); assay: Substrate activity at FAAH1 in human brain S9 fraction assessed as 2-(3-chloro-4-((3-((7-propyl-3-(trifluoromethyl)-benzo[d]isoxazol-6-yl)oxy)propyl)thio)phenyl)acetic acid level at 100 uM measured after 15 mins by LC-MS/MS analysis; type: ADME, subcellular; settings: s9, 0.25 h
T1 sequence (O00519 whole entry): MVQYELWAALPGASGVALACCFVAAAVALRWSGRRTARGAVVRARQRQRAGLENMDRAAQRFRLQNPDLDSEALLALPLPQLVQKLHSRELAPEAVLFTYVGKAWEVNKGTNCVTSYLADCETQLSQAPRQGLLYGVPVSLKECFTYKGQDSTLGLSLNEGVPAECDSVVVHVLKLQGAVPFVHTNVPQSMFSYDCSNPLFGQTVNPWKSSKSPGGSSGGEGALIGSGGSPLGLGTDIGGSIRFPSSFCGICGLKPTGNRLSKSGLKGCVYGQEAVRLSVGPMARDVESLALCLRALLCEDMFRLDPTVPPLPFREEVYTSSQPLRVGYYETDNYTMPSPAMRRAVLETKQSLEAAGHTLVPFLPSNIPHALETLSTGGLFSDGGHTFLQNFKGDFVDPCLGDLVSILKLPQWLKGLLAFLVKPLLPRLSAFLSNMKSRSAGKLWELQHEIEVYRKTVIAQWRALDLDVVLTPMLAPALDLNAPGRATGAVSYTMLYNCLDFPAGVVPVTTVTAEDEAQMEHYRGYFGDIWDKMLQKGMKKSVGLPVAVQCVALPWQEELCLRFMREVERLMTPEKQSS
Method in brief: (§4)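 Human brain S9 at 1 mg/mL, with or without […] PF-3845, was prewarmed 5 min at 37 °C. It was incubated 15 min at 37 °C with 100 µM prodrug (final), then quenched with MeCN/DMF containing d₆-sobetirome. Parent acid was measured by LC-MS/MS. FAAH-dependent level = untreated sample (n=3) minus mean PF-3845 samples (n>2).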

[6] = AUC (0.5 to 6 hrs) in C57BL/6 mouse brain assessed as bezafibrate level at 9.14 umol/kg, ip by LC-MS/MS analysis; type: ADME, organism-based; design: time 0.5-6 hr, dose 9.14 umol/kg, route intraperitoneal; settings: in vivo; method in brief: as §1
[7] = AUC (0.5 to 6 hrs) in C57BL/6 mouse serum assessed as bezafibrate level at 9.14 umol/kg, ip by LC-MS/MS analysis; type: ADME, organism-based; design: dose 9.14 umol/kg, time upper 6 hr, time lower 0.5 hr, route intraperitoneal; settings: in vivo; method in brief: as §1
[8] = Brain to serum concentration ratio, Kp of the compound in C57BL/6 mouse assessed as bezafibrate level at 9.14 umol/kg, ip by LC-MS/MS analysis; type: ADME, organism-based; method in brief: as §2
[9] = Prodrug conversion in C57BL/6 mouse brain assessed as 4-chlorobenzoate formation at 9.14 umol/kg, ip measured up to 6 hrs by LC-MS/MS analysis; type: ADME, organism-based; settings: in vivo, BLD = below limit of detection
Method in brief: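 Male C57BL/6 mice (n=3) received prodrug at […] i.p. in DMSO. Brain was collected at 0.5, 2 and 6 h. The 4-chlorobenzoate cleavage product was sought by LC-MS/MS against a vehicle-brain standard curve with d₆-sobetirome internal standard; the limit was LoQ.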

[10] = Prodrug conversion in C57BL/6 mouse brain assessed as bezafibrate level at 9.14 umol/kg, ip measured after 1 hr in presence of FAAH inhibitor PF-3845 by LC-MS/MS analysis; type: ADME, organism-based; settings: in vivo; method in brief: as §3
[11] = biological target: T2, Fatty-acid amide hydrolase 2 (Homo sapiens, UniProt Q6GMR7); assay: Substrate activity at FAAH2 in human brain S9 fraction assessed as bezafibrate level at 100 uM measured after 15 mins by LC-MS/MS analysis; type: ADME, subcellular; settings: s9, 0.25 h; method in brief: as §4
T2 sequence (Q6GMR7 whole entry): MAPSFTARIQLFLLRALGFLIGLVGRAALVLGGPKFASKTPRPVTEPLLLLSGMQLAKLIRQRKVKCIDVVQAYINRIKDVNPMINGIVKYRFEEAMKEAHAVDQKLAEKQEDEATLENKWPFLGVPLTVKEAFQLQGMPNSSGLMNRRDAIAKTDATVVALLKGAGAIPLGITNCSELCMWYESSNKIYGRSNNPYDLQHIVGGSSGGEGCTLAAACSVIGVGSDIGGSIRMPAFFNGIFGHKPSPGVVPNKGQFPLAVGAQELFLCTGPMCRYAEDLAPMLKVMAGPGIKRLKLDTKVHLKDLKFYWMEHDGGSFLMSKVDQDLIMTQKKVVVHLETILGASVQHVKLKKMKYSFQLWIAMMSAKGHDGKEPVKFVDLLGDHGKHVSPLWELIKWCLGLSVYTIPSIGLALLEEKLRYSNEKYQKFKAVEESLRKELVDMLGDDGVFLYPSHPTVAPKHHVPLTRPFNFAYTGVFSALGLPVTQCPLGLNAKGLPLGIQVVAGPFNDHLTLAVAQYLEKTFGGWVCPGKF

[12] = Renal toxicity in C57BL/6 mouse assessed effect on Fasn gene expression in kidney at 9.14 umol/kg, ip administered once daily for 7 days by Trizol reagent based RT-qPCR analysis; type: organism-based; settings: in vivo, 168 h
Method in brief: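 Male C57BL/6 mice (n=5) were dosed once daily for 7 days i.p. with parent drug at […], equimolar prodrug, or vehicle. The vehicle was 1:1:8 Kolliphor:NMP:water. Target gene expression was compared between groups per tissue by 2-tailed unpaired t test.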

Row | AUC [1] | AUC [2] | Kp [3] | Drug metabolism [4] | Drug metabolism [5] | AUC [6] | AUC [7] | Kp [8] | Drug metabolism [9] | Drug metabolism [10] | Drug metabolism [11] | Structure (SMILES) | Drug metabolism [12]
1 | 12.64 ng·h/g | 276.5 ng·h/g | 0.05 | Metabolite_Notdetected | Metabolite_Notdetected |  |  |  |  |  |  | CCCc1c(OCCCSc2ccc(CC(=O)NC)cc2Cl)ccc2c(C(F)(F)F)noc12 | 
2 |  |  |  |  |  | 26.3 ng·h/g | 470.6 ng·h/g | 0.06 | Bld | Metabolite_Notdetected | Metabolite_Detected | CNC(=O)C(C)(C)Oc1ccc(CCNC(=O)c2ccc(Cl)cc2)cc1 | Metabolite_Detected
